Legend:
[1] = target: T1, Protoporphyrinogen oxidase (Homo sapiens, UniProt P50336); experiment: Inhibition of Homo sapiens (human) recombinant protoporphyrinogen oxidase expressed in Escherichia coli JM109 assessed as oxidation of protoporphyrinogen IX substrate by fluorescence assay
T1 sequence (P50336 whole entry): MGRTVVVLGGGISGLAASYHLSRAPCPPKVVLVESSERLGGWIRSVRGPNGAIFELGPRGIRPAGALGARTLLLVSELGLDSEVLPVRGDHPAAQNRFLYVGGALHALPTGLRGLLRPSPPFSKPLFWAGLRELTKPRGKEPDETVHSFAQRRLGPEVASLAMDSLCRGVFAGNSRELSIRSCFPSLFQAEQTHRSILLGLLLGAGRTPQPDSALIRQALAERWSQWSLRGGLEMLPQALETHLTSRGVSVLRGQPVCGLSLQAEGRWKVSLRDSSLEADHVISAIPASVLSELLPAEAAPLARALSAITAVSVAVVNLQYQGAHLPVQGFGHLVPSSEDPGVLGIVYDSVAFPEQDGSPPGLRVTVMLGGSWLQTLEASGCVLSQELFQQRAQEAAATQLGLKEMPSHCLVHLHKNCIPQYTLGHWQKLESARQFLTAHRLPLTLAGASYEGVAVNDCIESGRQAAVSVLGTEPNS

Amaranthus retroflexus = experiment: Post-emergence herbicidal activity against Amaranthus retroflexus assessed as growth inhibition at emulsified concentrate of 150 g/ai ha after 15 days by greenhouse test; format: functional
In short: (§1)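 About 20 seeds sown 1–3 cm deep, grown at 15–30 °C and 50% RH. Dicot seedlings sprayed postemergence at the two-leaf stage with a 100 g/L emulsifiable concentrate (DMF/Tween-80) diluted in water, 150 g ai/ha. Untreated and solvent controls included. Visual rating at 15 days, three replicates.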

Poa annua = experiment: Post-emergence herbicidal activity against Poa annua assessed as growth inhibition at emulsified concentrate of 150 g/ai ha after 15 days by greenhouse test; format: functional
In short: (§2)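 About 20 seeds sown 1–3 cm deep, grown at 15–30 °C and 50% RH. Monocot seedlings sprayed postemergence at the one-leaf stage with a 100 g/L emulsifiable concentrate (DMF/Tween-80) diluted in water, 150 g ai/ha. Untreated and solvent controls included. Visual rating at 15 days, three replicates.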

Eclipta prostrata = experiment: Post-emergence herbicidal activity against Eclipta prostrata assessed as growth inhibition at emulsified concentrate of 150 g/ai ha after 15 days by greenhouse test; format: functional
In short: as §1

Brassica juncea = experiment: Post-emergence herbicidal activity against Brassica juncea assessed as growth inhibition at emulsified concentrate of 150 g/ai ha after 15 days by greenhouse test; format: functional
In short: as §1

Digitaria sanguinalis = experiment: Post-emergence herbicidal activity against Digitaria sanguinalis (hairy crabgrass) assessed as growth inhibition at emulsified concentrate of 150 g/ai ha after 15 days by greenhouse test; format: functional
In short: as §2

Echinochloa crus-galli = experiment: Post-emergence herbicidal activity against Echinochloa crus-galli (barnyard grass) assessed as growth inhibition at emulsified concentrate of 150 g/ai ha after 15 days by greenhouse test; format: functional
In short: as §2

Row | Structure (SMILES) | Ki [1] [nM] | inhibition (INH) (Amaranthus retroflexus) [%] | inhibition (INH) (Poa annua) [%] | inhibition (INH) (Eclipta prostrata) [%] | inhibition (INH) (Brassica juncea) [%] | inhibition (INH) (Digitaria sanguinalis) [%] | inhibition (INH) (Echinochloa crus-galli) [%]
1 | C#CCSc1nc2cc(-n3nc(C(C)(C)C)oc3=O)c(Cl)cc2s1 | 8610 |  |  |  |  |  | 
2 | CC(C)(C)c1nn(-c2cc3nc(SCC=C(Cl)Cl)sc3cc2Cl)c(=O)o1 | 10200 | 70 | 0 | 40 | 70 | 0 | 0
3 | CCOC(=O)CCCSc1nc2cc(-n3nc(C(C)(C)C)oc3=O)c(Cl)cc2s1 | 2020 | 50 | 0 | 0 | 0 | 0 | 0
4 | CCOC(=O)C(C)Sc1nc2cc(-n3nc(C(C)(C)C)oc3=O)c(Br)cc2s1 (centres undefined) | 8130 | 70 | 0 | 60 | 0 | 0 | 0
5 | CC(C)(C)OC(=O)CSc1nc2cc(-n3nc(C(C)(C)C)oc3=O)c(F)cc2s1 | 1590 | 0 | 0 | 0 | 0 | 0 | 0
6 | CCOC(=O)CCCSc1nc2cc(-n3nc(C(C)(C)C)oc3=O)c(Br)cc2s1 | 5830 |  |  |  |  |  | 
7 | Cc1nn(-c2cc(NS(C)(=O)=O)c(Cl)cc2Cl)c(=O)n1C(F)F [SULFENTRAZONE] | 720 | 100 |  | 100 | 100 | 70 | 75
8 | C=CCSc1nc2cc(-n3nc(C(C)(C)C)oc3=O)c(F)cc2s1 | 15900 | 60 | 0 | 40 | 60 | 0 | 0
9 | CCCOC(=O)CSc1nc2cc(-n3nc(C(C)(C)C)oc3=O)c(Br)cc2s1 | 3100 | 50 | 0 | 30 | 0 | 0 | 0
10 | CC(C)(C)OC(=O)CSc1nc2cc(-n3nc(C(C)(C)C)oc3=O)c(Cl)cc2s1 | 840 | 40 | 0 | 30 | 50 | 0 | 0
11 | CCCOC(=O)CSc1nc2cc(-n3nc(C(C)(C)C)oc3=O)c(Cl)cc2s1 | 980 | 70 | 0 | 0 | 0 | 0 | 0
12 | CCOC(=O)Sc1nc2cc(-n3nc(C(C)(C)C)oc3=O)c(F)cc2s1 | 1300 | 0 | 0 | 0 | 0 | 0 | 0
13 | COC(=O)CSc1nc2cc(-n3nc(C(C)(C)C)oc3=O)c(Cl)cc2s1 | 1070 | 70 | 0 | 50 | 0 | 0 | 0
14 | CCOC(=O)CCSc1nc2cc(-n3nc(C(C)(C)C)oc3=O)c(F)cc2s1 | 320 | 50 | 0 | 50 | 60 | 0 | 0
15 | COC(=O)/C=C/CSc1nc2cc(-n3nc(C(C)(C)C)oc3=O)c(F)cc2s1 | 7480 | 40 | 0 | 50 | 40 | 0 | 0
16 | CC(C)OC(=O)CSc1nc2cc(-n3nc(C(C)(C)C)oc3=O)c(Br)cc2s1 | 5970 | 75 | 0 | 0 | 0 | 0 | 0
17 | COC(=O)Sc1nc2cc(-n3nc(C(C)(C)C)oc3=O)c(F)cc2s1 | 720 | 40 | 0 | 0 | 0 | 0 | 0
18 | CCOC(=O)CCSc1nc2cc(-n3nc(C(C)(C)C)oc3=O)c(Br)cc2s1 | 1690 | 0 | 0 | 30 | 0 | 0 | 0
19 | COC(=O)CSc1nc2cc(-n3nc(C(C)(C)C)oc3=O)c(F)cc2s1 | 3990 | 60 | 0 | 0 | 0 | 0 | 0
20 | C#CCSc1nc2cc(-n3nc(C(C)(C)C)oc3=O)c(Br)cc2s1 | 11100 | 40 | 0 | 40 | 40 | 0 | 0
21 | CCOC(=O)Sc1nc2cc(-n3nc(C(C)(C)C)oc3=O)c(Cl)cc2s1 | 330 | 70 | 0 | 40 | 70 | 0 | 0
22 | CCOC(=O)CSc1nc2cc(-n3nc(C(C)(C)C)oc3=O)c(Cl)cc2s1 | 1010 | 70 | 0 | 60 | 50 | 0 | 0
23 | CC(C)(C)c1nn(-c2cc3nc(SCC=C(Cl)Cl)sc3cc2Br)c(=O)o1 | 18600 |  |  |  |  |  | 
24 | CCOC(=O)C(C)(C)Sc1nc2cc(-n3nc(C(C)(C)C)oc3=O)c(F)cc2s1 | 1540 | 60 | 0 | 70 | 50 | 0 | 0
25 | CC(C)(C)c1nn(-c2cc3nc(SCC=C(Cl)Cl)sc3cc2F)c(=O)o1 | 10900 | 60 | 50 | 60 | 70 | 40 | 50
26 | C=CCSc1nc2cc(-n3nc(C(C)(C)C)oc3=O)c(Cl)cc2s1 | 3110 | 70 | 0 | 60 | 70 | 0 | 0
27 | CCOC(=O)CSc1nc2cc(-n3nc(C(C)(C)C)oc3=O)c(Br)cc2s1 | 6960 | 75 | 0 | 0 | 0 | 0 | 0
28 | CCOC(=O)C(C)(C)Sc1nc2cc(-n3nc(C(C)(C)C)oc3=O)c(Cl)cc2s1 | 1350 | 50 | 0 | 50 | 60 | 0 | 0
29 | CC(C)OC(=O)CSc1nc2cc(-n3nc(C(C)(C)C)oc3=O)c(Cl)cc2s1 | 2170 | 50 | 0 | 0 | 0 | 0 | 0

From ChEMBL document CHEMBL3045650, “Design, synthesis, and 3D-QSAR analysis of novel 1,3,4-oxadiazol-2(3H)-ones as protoporphyrinogen oxidase inhibitors” (J Agric Food Chem, 2010)
